ChEMBL document CHEMBL3600302, “A Ligand-Based Drug Design. Discovery of 4-Trifluoromethyl-7,8-pyranocoumarin as a Selective Inhibitor of Human Cytochrome P450 1A2” (J Med Chem, 2015)

Experiments:
[1] = molecular target: T1, Cytochrome P450 1A2 (Homo sapiens, UniProt P05177); assay: Inhibition of human microsomal CYP1A2-dependent methoxyresorufin-O-demethylase activity by spectrofluorimetric analysis in presence of NADPH regenerating solution
T1 sequence (P05177 whole entry): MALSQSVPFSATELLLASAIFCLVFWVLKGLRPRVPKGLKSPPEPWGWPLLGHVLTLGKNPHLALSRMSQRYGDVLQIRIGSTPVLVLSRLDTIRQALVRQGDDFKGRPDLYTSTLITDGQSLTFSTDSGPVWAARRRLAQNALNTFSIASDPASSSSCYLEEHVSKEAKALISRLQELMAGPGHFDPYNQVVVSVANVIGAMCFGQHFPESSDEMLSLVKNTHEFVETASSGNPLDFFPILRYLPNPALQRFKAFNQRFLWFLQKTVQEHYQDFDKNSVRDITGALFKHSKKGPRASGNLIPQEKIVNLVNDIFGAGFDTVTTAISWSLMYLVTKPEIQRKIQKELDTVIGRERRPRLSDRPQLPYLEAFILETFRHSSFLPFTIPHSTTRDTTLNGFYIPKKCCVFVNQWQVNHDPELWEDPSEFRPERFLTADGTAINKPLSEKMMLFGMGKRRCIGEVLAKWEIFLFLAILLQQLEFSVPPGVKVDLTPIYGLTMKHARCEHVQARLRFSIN
Method in brief: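 Microsomal P450 (final 5 nM) in 0.1 M potassium phosphate pH 7.6 with MgCl2 at 37 °C. Substrate final 5 µM: ethoxyresorufin for 1A1/1B1, methoxyresorufin for 1A2. Ki was taken as the x-intercept of Dixon plots (1/v0 vs [I]). Mean ± SD of three independent experiments. Selectivity ratios are ratios of these Ki.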

[2] = molecular target: T2, Cytochrome P450 1A1 (Homo sapiens, UniProt P04798); assay: Inhibition of human microsomal CYP1A1-dependent ethoxyresorufin-O-deethylase activity at 10 nM measured over 6 mins by spectrofluorimetric analysis in absence of NADPH regenerating solution; conditions: 0.1 h, 0.01 µM
T2 sequence (P04798 whole entry): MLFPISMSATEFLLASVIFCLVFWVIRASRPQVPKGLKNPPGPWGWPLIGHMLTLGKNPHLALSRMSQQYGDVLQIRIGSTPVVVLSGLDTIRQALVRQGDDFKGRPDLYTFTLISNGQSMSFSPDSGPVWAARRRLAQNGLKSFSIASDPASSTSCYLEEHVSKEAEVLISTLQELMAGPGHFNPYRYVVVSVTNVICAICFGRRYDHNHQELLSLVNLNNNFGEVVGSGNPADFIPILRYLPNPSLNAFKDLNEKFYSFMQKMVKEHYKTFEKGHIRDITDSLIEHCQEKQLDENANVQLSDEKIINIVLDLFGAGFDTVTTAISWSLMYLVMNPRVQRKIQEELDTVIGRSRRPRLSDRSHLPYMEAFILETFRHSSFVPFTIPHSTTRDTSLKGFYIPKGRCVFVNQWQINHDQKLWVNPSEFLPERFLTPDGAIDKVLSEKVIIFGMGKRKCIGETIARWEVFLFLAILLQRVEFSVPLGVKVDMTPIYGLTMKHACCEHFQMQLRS
Method in brief: (§1)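 Microsomal P450 in 0.1 M potassium phosphate pH 7.6 with MgCl2 and 10 nM inhibitor in DMSO, 2 mL final. Preincubated 5 min at 37 °C either with NADPH-regenerating solution, or without it, with NADPH then added at start. Reaction started with ethoxyresorufin (final 5 µM). Resorufin formation followed 6 min at 37 °C.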

[3] = molecular target: T2, Cytochrome P450 1A1; assay: Inhibition of human microsomal CYP1A1-dependent ethoxyresorufin-O-deethylase activity at 10 nM preincubated for 5 mins followed by NADPH regenerating solution and substrate addition measured over 6 mins by spectrofluorimetric analysis; conditions: 0.1 h, 0.01 µM; method in brief: as §1
[4] = molecular target: T3, Cytochrome P450 1B1 (Homo sapiens, UniProt Q16678); assay: Inhibition of human microsomal CYP1B1-dependent ethoxyresorufin-O-deethylase activity at 10 nM preincubated for 5 mins followed by NADPH regenerating solution and substrate addition measured over 6 mins by spectrofluorimetric analysis; conditions: 0.1 h, 0.01 µM; method in brief: as §1
T3 sequence (Q16678 whole entry): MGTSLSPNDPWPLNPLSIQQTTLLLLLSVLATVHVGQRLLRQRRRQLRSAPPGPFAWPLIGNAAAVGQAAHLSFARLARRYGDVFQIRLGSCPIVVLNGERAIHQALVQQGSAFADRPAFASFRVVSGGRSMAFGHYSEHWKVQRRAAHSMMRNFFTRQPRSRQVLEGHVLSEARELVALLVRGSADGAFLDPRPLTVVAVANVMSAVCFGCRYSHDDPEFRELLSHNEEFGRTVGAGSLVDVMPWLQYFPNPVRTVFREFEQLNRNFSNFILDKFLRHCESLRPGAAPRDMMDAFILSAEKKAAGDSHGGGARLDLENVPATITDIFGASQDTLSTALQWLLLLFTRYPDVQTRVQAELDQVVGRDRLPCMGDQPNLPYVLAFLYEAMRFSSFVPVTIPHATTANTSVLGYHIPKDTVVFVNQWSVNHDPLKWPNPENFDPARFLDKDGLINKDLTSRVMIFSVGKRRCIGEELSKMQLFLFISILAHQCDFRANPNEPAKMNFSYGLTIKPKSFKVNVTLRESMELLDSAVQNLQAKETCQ

[5] = molecular target: T4, CYP1A2 (Homo sapiens, UniProt P05177); assay: Time-dependent inhibition of human microsomal CYP1A2-dependent methoxyresorufin-O-demethylase activity by spectrofluorimetric analysis in presence of NADPH regenerating solution; conditions: human microsomal CYP1A2, probe methoxyresorufin (O-demethylation)
T4 sequence (P05177 whole entry): T1 sequence (P05177 whole entry)
Method in brief: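 1A2 MROD run with NADPH at 0.0125, 0.025, 0.05 and 0.1 µM inhibitor, product monitored continuously over 6 min. Activity at different times came from first derivatives of product curves, expressed as % of control remaining. KI and limiting kinact were derived from the resulting linear plot.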

[6] = molecular target: T1, Cytochrome P450 1A2; assay: Inhibition of human microsomal CYP1A2-dependent methoxyresorufin-O-demethylase activity measured over 6 mins by spectrofluorimetric analysis; conditions: 0.1 h
Method in brief: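 Microsomal P450 (final 5 nM) in 0.1 M potassium phosphate pH 7.6 with MgCl2 at 37 °C. Substrate final 5 µM: ethoxyresorufin for 1A1/1B1, methoxyresorufin for 1A2. […] Ki was taken as the x-intercept of Dixon plots (1/v0 vs [I]). Mean ± SD of three independent experiments. Selectivity ratios are ratios of these Ki.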

[7] = molecular target: T1, Cytochrome P450 1A2; assay: Inhibition of human microsomal CYP1A2-dependent methoxyresorufin-O-demethylase activity at 10 nM measured over 6 mins by spectrofluorimetric analysis in absence of NADPH regenerating solution; conditions: 0.1 h, 0.01 µM
[8] = molecular target: T4, CYP1A2; assay: Inhibition of human microsomal CYP1A2-dependent methoxyresorufin-O-demethylase activity at 10 nM preincubated for 5 mins followed by NADPH regenerating solution and substrate addition measured over 6 mins by spectrofluorimetric analysis relative to control; conditions: human microsomal CYP1A2, probe methoxyresorufin (O-demethylation)

Structure (SMILES): Cc1cc2c(ccc3c(=O)cc(-c4ccccc4)oc32)o1
- Ki [1]: 0.03 µM
- inhibition (INH) [2]: Not Active
- inhibition (INH) [3]: Not Active
- inhibition (INH) [4]: Not Active
- kinact [5]: 0.007 s⁻¹
- inhibition (INH) [6]: Dose-dependent effect
- inhibition (INH) [7]: Active
- inhibition at 0.1 h, 0.01 µM [8]: > 90%
